Results: ChEMBL document CHEMBL1121423, “2,4-Dihydro-6-phenyl-1H-s-triazolo[4,3-a][1,4]benzoidiazepin-1-ones with antianxiety and antidepressant activity” (1980)

Key:
Type in all cases: functional
Mus musculus [1] = species: Mus musculus; assay: Effect of test compound on the potentiation of apomorphine-induced gnawing (AG) in aggregated mice
Summary of the method: (§1)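 Male albino CF-1 mice, 18-22 g. Compounds were dissolved or suspended in 0.25% aqueous methylcellulose and given intraperitoneally to groups of four or six mice per dose, at multiple dose levels. ED50 was calculated by the Spearman-Karber method.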

Mus musculus [2] = species: Mus musculus; assay: Effect on the antagonism of bicuculline-induced tonic-extensor convulsions (B); summary of the method: as §1
Mus musculus [3] = species: Mus musculus; assay: Effect on the antagonism of oxotremorine-induced hypothermia (OX); summary of the method: as §1
Mus musculus [4] = species: Mus musculus; assay: Effect on the potentiation of gamma-butyrolactone-induced sleep (gamma-B); summary of the method: as §1
Mus musculus [5] = species: Mus musculus; assay: Effect on the antagonism of nicotine-induced death (D); summary of the method: as §1
Mus musculus [6] = species: Mus musculus; assay: Effect on the antagonism of nicotine-induced tonic-extensor convulsions (TE) in mice; summary of the method: as §1
Mus musculus [7] = species: Mus musculus; assay: Effect on the potentiation of yohimbine-induced toxicity (Y) in aggregated mice; summary of the method: as §1
Mus musculus [8] = species: Mus musculus; assay: Effect on the prolongation of hypoxic survival time (HS); summary of the method: as §1
Mus musculus [9] = species: Mus musculus; assay: Effect on the antagonism of pentylenetetrazole-induced clonic convulsions (P)

Row | Structure (SMILES) | ED50 (Mus musculus [1]) | ED50 (Mus musculus [2]; Mus musculus, read-out: ED50) | ED50 (Mus musculus [3]) | ED50 (Mus musculus [4]) | ED50 (Mus musculus [5]; Mus musculus, read-out: ED50) | ED50 (Mus musculus [6]; Mus musculus, read-out: ED50) | ED50 (Mus musculus [7]) | ED50 (Mus musculus [8]) | ED50 (Mus musculus [9]) | ED50 (Mus musculus [2]) | ED50 (Mus musculus [5]) | ED50 (Mus musculus [6])
1 | Oc1nnc2n1-c1ccc(Cl)cc1C(c1ccccc1)=NC2 | > 50 mg/kg | 40 mg/kg | > 50 mg/kg | 6 mg/kg | 1.6 mg/kg | 1.4 mg/kg | > 50 mg/kg | > 50 mg/kg | 5.6 mg/kg | – | – | –
2 | CCN(CC)CCCCn1nc2n(c1=O)-c1ccc(Cl)cc1C(c1ccccc1Cl)=NC2 | > 12.5 mg/kg | > 12.5 mg/kg | 10.5 mg/kg | 12.5 mg/kg | 0.8 mg/kg | 0.8 mg/kg | > 12.5 mg/kg | 7 mg/kg | 4.4 mg/kg | – | – | –
3 | Oc1nnc2n1-c1ccc(Cl)cc1C(c1ccccc1Cl)=NC2 | > 50 mg/kg | 1 mg/kg | > 50 mg/kg | 0.4 mg/kg | 0.025 mg/kg | 0.025 mg/kg | > 50 mg/kg | > 50 mg/kg | 0.08 mg/kg | – | – | –
4 | Cn1nc2n(c1=O)-c1ccc(Cl)cc1C(c1ccccc1Cl)=NC2 | – | – | – | – | 0.002 mg/kg | 0.002 mg/kg | – | 2.2 mg/kg | 0.14 mg/kg | – | – | –
5 | CCN(CC)CCn1nc2n(c1=O)-c1ccc(Cl)cc1C(c1ccccc1Cl)=NC2 | > 100 mg/kg | 0.7 mg/kg | > 100 mg/kg | 0.4 mg/kg | 0.1 mg/kg | 0.09 mg/kg | > 100 mg/kg | 4 mg/kg | 0.45 mg/kg | – | – | –
6 | CN(C)CCn1nc2n(c1=O)-c1ccc(Cl)cc1C(c1ccccc1)=NC2 | > 100 mg/kg | 6 mg/kg | > 100 mg/kg | 5 mg/kg | 1.4 mg/kg | 0.89 mg/kg | > 100 mg/kg | 30 mg/kg | 3.2 mg/kg | – | – | –
7 | CN(C)CCCn1nc2n(c1=O)-c1ccc(Cl)cc1C(c1ccccc1Cl)=NC2 | 7.4 mg/kg | 14.9 mg/kg | > 50 mg/kg | 2.2 mg/kg | 1.1 mg/kg | 0.9 mg/kg | > 50 mg/kg | > 50 mg/kg | 6.3 mg/kg | – | – | –
8 | CN1CCN(CCn2nc3n(c2=O)-c2ccc(Cl)cc2C(c2ccccc2)=NC3)CC1 | > 50 mg/kg | 17.7 mg/kg | 14.9 mg/kg | 5.3 mg/kg | 8 mg/kg | 8 mg/kg | > 50 mg/kg | 10.5 mg/kg | 8.8 mg/kg | – | – | –
9 | CC(CN(C)C)Cn1nc2n(c1=O)-c1ccc(Cl)cc1C(c1ccccc1Cl)=NC2 (stereo not given) | > 50 mg/kg | 7 mg/kg | > 50 mg/kg | 2 mg/kg | 1.1 mg/kg | 1 mg/kg | > 50 mg/kg | 40 mg/kg | – | – | – | –
10 | CN1CCN(CCn2nc3n(c2=O)-c2ccc(Cl)cc2C(c2ccccc2Cl)=NC3)CC1 | > 25 mg/kg | 3.1 mg/kg | 12.5 mg/kg | 0.2 mg/kg | – | – | > 25 mg/kg | 3.1 mg/kg | 0.3 mg/kg | – | – | –
11 | CN1CCN(CCCn2nc3n(c2=O)-c2ccc(Cl)cc2C(c2ccccc2Cl)=NC3)CC1 | > 25 mg/kg | > 25 mg/kg | 25 mg/kg | 3.7 mg/kg | 0.5 mg/kg | 0.4 mg/kg | 25 mg/kg | > 30 mg/kg | 3.7 mg/kg | – | – | –
12 | O=c1n(CCCN2CCN(CCO)CC2)nc2n1-c1ccc(Cl)cc1C(c1ccccc1Cl)=NC2 | > 30 mg/kg | 12.5 mg/kg | > 25 mg/kg | 2 mg/kg | 0.56 mg/kg | 0.5 mg/kg | > 25 mg/kg | 20 mg/kg | 6.3 mg/kg | – | – | –
13 | CN(C)CCCn1nc2n(c1=O)-c1ccc(Cl)cc1C(c1ccccc1)=NC2 | > 50 mg/kg | 40 mg/kg | > 50 mg/kg | 10 mg/kg | 3.6 mg/kg | 3.6 mg/kg | > 50 mg/kg | > 50 mg/kg | 32 mg/kg | – | – | –
14 | CNCCCn1nc2n(c1=O)-c1ccc(Cl)cc1C(c1ccccc1Cl)=NC2 | > 50 mg/kg | > 50 mg/kg | > 50 mg/kg | 25 mg/kg | 1.4 mg/kg | 1.4 mg/kg | > 50 mg/kg | 9 mg/kg | 14.9 mg/kg | – | – | –
15 | Cn1nc2n(c1=O)-c1ccc(Cl)cc1C(c1ccccc1)=NC2 | > 50 mg/kg | 3 mg/kg | > 50 mg/kg | – | 0.63 mg/kg | 0.63 mg/kg | > 50 mg/kg | – | 2.5 mg/kg | 2 mg/kg | 1.1 mg/kg | 1 mg/kg
16 | CCN(CC)CCn1nc2n(c1=O)-c1ccc(Cl)cc1C(c1ccccc1)=NC2 | > 50 mg/kg | 10 mg/kg | > 50 mg/kg | 1 mg/kg | 1.3 mg/kg | 1.3 mg/kg | > 50 mg/kg | > 50 mg/kg | 4 mg/kg | – | – | –
17 | O=c1n(CCCN2CCN(c3ccccc3)CC2)nc2n1-c1ccc(Cl)cc1C(c1ccccc1Cl)=NC2 | > 50 mg/kg | > 50 mg/kg | > 50 mg/kg | > 50 mg/kg | 40 mg/kg | 40 mg/kg | > 50 mg/kg | > 50 mg/kg | > 50 mg/kg | – | – | –
18 | CCN(CC)CCCn1nc2n(c1=O)-c1ccc(Cl)cc1C(c1ccccc1Cl)=NC2 | > 50 mg/kg | > 50 mg/kg | > 25 mg/kg | 5.3 mg/kg | 1.3 mg/kg | 1.1 mg/kg | > 50 mg/kg | 10 mg/kg | 8.8 mg/kg | – | – | –
19 | CN(C)Cc1nnc2n1-c1ccc(Cl)cc1C(c1ccccc1)=NC2 [ADINAZOLAM] | 5.3 mg/kg | 0.7 mg/kg | 5.3 mg/kg | 1.6 mg/kg | 0.13 mg/kg | 0.11 mg/kg | – | 5 mg/kg | 0.9 mg/kg | – | – | –
20 | CN1C(=O)CN=C(c2ccccc2)c2cc(Cl)ccc21 [DIAZEPAM] | > 50 mg/kg | 2.6 mg/kg | > 50 mg/kg | 0.035 mg/kg | 0.28 mg/kg | 0.28 mg/kg | > 50 mg/kg | 0.2 mg/kg | 0.1 mg/kg | – | – | –
21 | CN(C)CCCN1c2ccccc2CCc2ccccc21 [IMIPRAMINE] | 1 mg/kg | 21 mg/kg | 1 mg/kg | 18 mg/kg | 7 mg/kg | 7 mg/kg | 4 mg/kg | > 50 mg/kg | – | – | – | –
